Broadly, the EC50 is the concentration at which the effect is half-maximal.

Results on two compounds are retold here after publication PMC11908206 (bioRxiv, 2025).

Experiment [1] deals with TOPFlash reporter in DLD1 cells. In words: TOPFlash WNT transcriptional reporter in TNKS1 isogenic DLD1 cells. It counts as cell-based. The settings on record: Homo sapiens, DLD-1, read-out: TOP-Flash reporter EC50.
In experiment [2] the test system is AXIN1 in DLD1 cells. The experiment can be described thus: Western blot of endogenous AXIN1 in TNKS1 isogenic DLD1 cells. The format is cell-based. The settings on record: 500nM or 250nM, 24h. In short, it runs like this: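 DLD1 TNKS1-edited clones made by Cas9 and TNKS1 sgRNA transduction with drug selection, then single-cell cloning by limiting dilution. For blotting, 700,000 cells/well were allowed to adhere 24h and treated with compound for 24h. Lysis in RIPA buffer on ice for 20 min; 20 µg protein per sample blotted for AXIN1; band intensity quantified.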
On the technique in general: In western blotting, separated proteins are transferred to a membrane and probed.

Experiment [3] deals with PARP1 (Homo sapiens, UniProt P09874). The experiment can be described thus: PARP1 inhibition. The format is biochemical. The following applies: Fig. S9.
Experiment [4] deals with PARP2 (Homo sapiens, UniProt Q9UGN5). The experiment can be described thus: PARP2 inhibition. The following applies: Fig. S9. It counts as biochemical.
Experiment [5] addresses T1, PARP3 (Homo sapiens, UniProt Q9Y6F1).
T1 sequence (Q9Y6F1 1-533): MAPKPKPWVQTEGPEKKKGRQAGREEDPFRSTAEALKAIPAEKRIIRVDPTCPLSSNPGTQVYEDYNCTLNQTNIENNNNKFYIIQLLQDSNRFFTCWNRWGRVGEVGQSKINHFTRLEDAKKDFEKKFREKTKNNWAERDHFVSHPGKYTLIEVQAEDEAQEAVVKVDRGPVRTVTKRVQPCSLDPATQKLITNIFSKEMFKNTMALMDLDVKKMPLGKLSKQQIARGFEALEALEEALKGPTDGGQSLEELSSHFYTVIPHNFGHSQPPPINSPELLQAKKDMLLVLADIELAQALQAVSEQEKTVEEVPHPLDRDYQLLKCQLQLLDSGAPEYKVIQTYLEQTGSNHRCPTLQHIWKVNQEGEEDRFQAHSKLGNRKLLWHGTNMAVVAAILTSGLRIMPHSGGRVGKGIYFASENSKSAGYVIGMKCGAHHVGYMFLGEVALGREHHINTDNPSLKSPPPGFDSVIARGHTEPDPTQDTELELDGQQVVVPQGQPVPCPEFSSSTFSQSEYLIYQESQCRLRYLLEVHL
In words: PARP3 inhibition. The format is biochemical. The following applies: Fig. S9.

Experiment [6] deals with TNKS2^WT, TNKS2^L1136Y and TNKS1 SAM-PARP domains. In words: In vitro PARylation assay with purified SAM-PARP domains. It counts as biochemical.
Experiment [7] relates to AXIN1 in TNKS1^KO DLD1 cells. The format is cell-based. The following applies: 24h.
Experiment [8] deals with Apc^Q1405X small intestinal organoids. The experiment can be described thus: RNA-seq and GSEA of ApcQ1405X small intestinal organoids. The following applies: 250nM G007-LK or 500nM TDI-012804, 3 days; for transcriptional response (RNA-seq), Tnks1 KO: ApcQ1405X/Tnks1 KO organoids; for transcriptional response (RNA-seq), Tnks1 WT: ApcQ1405X/Tnks1 WT organoids. The format is cell-based, mouse. In short, it runs like this:
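Organoids plated at one six-well per condition in EN medium (basal Advanced DMEM/F12 with EGF 40 ng/ml and LDN 50 nM). Medium contained DMSO or test compound at 250 nM or 500 nM, then harvested for RNA isolation and sequencing.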

In experiment [9] the test system is AXIN1 in SW403 cells. In words: Western blot of AXIN1 in SW403 cells. The following applies: SW403 (8p heterozygous), 250nM, 24h. It counts as cell-based, human. The gist of the method: (§1)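 Cells grown in RPMI-1640 with 10% FBS; 700,000 per well seeded and allowed to adhere 24h. Exposed to 250 nM compound for 24h, then lysed in RIPA buffer on ice for 20 min and cleared at 15,000 rpm for 10 min. 20 µg protein per lane probed for AXIN1; band intensity quantified.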

For experiment [10], the system named is AXIN1 in H23 cells. In words: Western blot of AXIN1 in H23 cells. The format is cell-based, human. The following applies: 8p diploid H23, 250nM, 24h. In short, it runs like this: as §1
Experiment [11] relates to H23 cells. In words: Colony forming assay, H23. It counts as cell-based, human.
The subject of experiment [12] is OVCAR4 cells. In words: Colony forming assay, OVCAR4. The format is cell-based, human.
The test system of experiment [13] is ApcQ1405X small intestinal organoids. The experiment can be described thus: Organoid viability. It counts as cell-based, mouse. The settings on record: 250nM. In short, it runs like this: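 Mouse ApcQ1405X small-intestinal organoids plated at high density in Matrigel, two wells per condition, in EN medium (EGF 40 ng/ml, LDN 50 nM) containing DMSO or 250 nM compound. Medium changed every 2 days. Every 4 days, alamarBlue added to one well and fluorescence read; the other well passaged 1:2 into the same condition. Run for 20 days; n = 3, mean with SEM.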

The test system of experiment [14] is ApcQ1405X/KrasG13D/p53Q97X small intestinal organoids. In words: Organoid viability. It counts as cell-based, mouse. The following applies: six days.
Experiment [15] deals with ApcQ1405X/KrasG12D/p53Q97X small intestinal organoids. In words: Organoid viability. The following applies: six days. The format is cell-based, mouse.
Experiment [16] deals with ApcQ1405X small intestinal organoids. In words: Organoid viability. The format is cell-based, mouse. The following applies: all Tnks1 genotypes, 6 days.

Some results are limits rather than exact numbers.

PARP1, sequence (P09874 whole entry, species assumed): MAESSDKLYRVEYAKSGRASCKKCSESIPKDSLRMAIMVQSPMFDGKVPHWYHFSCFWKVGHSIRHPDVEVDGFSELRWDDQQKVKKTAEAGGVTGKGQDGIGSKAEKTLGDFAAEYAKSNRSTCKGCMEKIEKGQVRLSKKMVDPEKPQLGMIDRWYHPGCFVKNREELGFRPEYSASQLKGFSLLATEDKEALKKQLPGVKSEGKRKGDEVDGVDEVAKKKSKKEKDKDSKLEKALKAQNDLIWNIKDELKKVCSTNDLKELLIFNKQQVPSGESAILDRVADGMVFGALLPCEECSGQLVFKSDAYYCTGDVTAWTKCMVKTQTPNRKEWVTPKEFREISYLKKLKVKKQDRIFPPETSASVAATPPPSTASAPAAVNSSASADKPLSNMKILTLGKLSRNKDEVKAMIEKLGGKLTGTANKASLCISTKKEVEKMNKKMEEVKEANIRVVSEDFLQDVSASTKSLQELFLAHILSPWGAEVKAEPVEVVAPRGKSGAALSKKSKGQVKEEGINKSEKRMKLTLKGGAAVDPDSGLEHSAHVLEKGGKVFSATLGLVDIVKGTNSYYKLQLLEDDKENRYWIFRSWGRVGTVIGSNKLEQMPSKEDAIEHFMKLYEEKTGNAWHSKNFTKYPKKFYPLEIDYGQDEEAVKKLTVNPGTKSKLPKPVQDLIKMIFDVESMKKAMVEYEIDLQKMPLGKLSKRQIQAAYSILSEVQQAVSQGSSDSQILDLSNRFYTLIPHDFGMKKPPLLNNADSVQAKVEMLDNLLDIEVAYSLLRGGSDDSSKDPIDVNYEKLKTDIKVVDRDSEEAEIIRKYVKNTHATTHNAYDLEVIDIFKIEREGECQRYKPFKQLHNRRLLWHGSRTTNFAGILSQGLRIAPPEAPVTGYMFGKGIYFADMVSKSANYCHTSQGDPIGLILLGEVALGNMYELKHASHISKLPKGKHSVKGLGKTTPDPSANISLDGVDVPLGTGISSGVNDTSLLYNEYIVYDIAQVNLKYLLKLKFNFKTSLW
PARP2, sequence (Q9UGN5 whole entry, species assumed): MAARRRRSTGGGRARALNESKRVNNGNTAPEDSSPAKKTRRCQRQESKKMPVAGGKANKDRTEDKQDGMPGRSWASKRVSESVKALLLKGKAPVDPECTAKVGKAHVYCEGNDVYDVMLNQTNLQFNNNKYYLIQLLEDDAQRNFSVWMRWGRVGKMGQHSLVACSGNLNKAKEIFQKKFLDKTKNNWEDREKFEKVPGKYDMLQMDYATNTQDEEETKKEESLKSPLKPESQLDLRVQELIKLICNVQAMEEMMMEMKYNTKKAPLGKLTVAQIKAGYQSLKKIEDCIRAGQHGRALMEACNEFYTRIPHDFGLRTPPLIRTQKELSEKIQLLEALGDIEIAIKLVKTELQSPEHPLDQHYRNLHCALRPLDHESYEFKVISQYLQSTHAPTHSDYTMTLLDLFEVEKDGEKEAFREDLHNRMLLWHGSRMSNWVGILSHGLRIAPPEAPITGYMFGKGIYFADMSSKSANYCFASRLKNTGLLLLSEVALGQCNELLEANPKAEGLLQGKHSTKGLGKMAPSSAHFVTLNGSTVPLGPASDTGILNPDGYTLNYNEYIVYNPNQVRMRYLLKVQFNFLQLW

For `COc1cc(-c2ccccc2)ncc1C(=O)Nc1ccc2c(=O)[nH]c(-c3ccc(C(C)(C)O)cc3)nc2c1` [TDI-012804, COC1=C(C=NC(=C1)C1=CC=CC=C1)C(=O)NC1=CC=C2C(=O)NC(=NC2=C1)C1=CC=C(C=C1)C(C)(C)O], the EC50 in [1] is under 100 nM. In [2] (DLD1 TNKS1 HET), the “endogenous AXIN1 protein (western blot), TNKS1 HET” value is “marked stabilization”. Also, the “endogenous AXIN1 protein (western blot), TNKS1 KO” value in experiment [2] (DLD1 TNKS1 KO) is “marked stabilization”. Also, the “endogenous AXIN1 protein (western blot), TNKS1 diploid” value in experiment [2] (DLD1 TNKS1 diploid controls) is “minimal increase”. The “inhibition of PARP1” value in experiment [3] is reported as “no inhibition”. Further, the “inhibition of PARP2” value in experiment [4] is reported as “no inhibition”. In addition, in [5], the “inhibition of PARP3” value is recorded as “no inhibition”. The “effect of L1136Y mutation on potency against TNKS2” value in experiment [6] is “significantly reduced the potency”. Moreover, the “AXIN1 protein (western blot), TNKS1 KO” value in experiment [7] (TNKS1 KO DLD1, 250nM) is recorded as “increased AXIN1 protein”. Also, the “AXIN1 protein (western blot), TNKS1 KO/TNKS2 WT” value in experiment [7] (TNKS1 KO DLD1 expressing TNKS2 WT cDNA, 250nM) is “increased AXIN1 protein”. Besides, in experiment [8], the “transcriptional response (RNA-seq), Tnks1 KO” value is recorded as “near-identical overall transcriptional response to G007-LK treated cultures” and the “transcriptional response (RNA-seq), Tnks1 WT” value was “no significant gene expression changes”. Also, in experiment [9], the “AXIN1 protein (western blot), SW403” value is “induced AXIN1 stabilization to similar levels as the pan-TNKS inhibitor G007-LK”. Moreover, the “AXIN1 protein (western blot), H23” value in [10] is “did not induce AXIN1 stabilization”. The “colony formation, H23” value in experiment [11] (8p diploid H23, 250nM) is on record as “nor suppress colony formation”. Further, in [11] (H23 shTNKS1, 250nM, further enhanced with Palbociclib), the “colony formation, H23 with suppression of TNKS1” value is “significant sensitization”. Also, the “colony formation, OVCAR4 TNKS1-depleted” value in experiment [12] (OVCAR4 shTNKS1, 250nM) is “significantly reduced”. The “organoid proliferation over 20 days, Tnks1 HET” value in experiment [13] (ApcQ1405X Tnks1 HET organoids) is “significant reduction in proliferation”. Also, the “organoid proliferation over 20 days, Tnks1 KO” value in experiment [13] (ApcQ1405X Tnks1 KO organoids) is given as “significant reduction in proliferation”. The “toxicity to Tnks1 KO compared to Tnks1 WT AKP-G13D organoids” value in [14] is “selectively toxic”. Besides, in experiment [15], the “toxicity to Tnks1 KO compared to Tnks1 WT AKP-G12D organoids” value is “selectively toxic”.
Take `CS(=O)(=O)c1ccc(-c2nnc(/C=C/c3nnc(-c4ccc(C#N)cc4)o3)n2-c2ccccc2Cl)nc1` [G007-LK, reference compound]: in experiment [8], the “transcriptional response (RNA-seq), Tnks1 KO” value is “broad transcriptional changes” and the “transcriptional response (RNA-seq), Tnks1 WT” value is reported as “broad transcriptional changes”. Also, the “colony formation, OVCAR4” value in experiment [12] (OVCAR4, 250nM, with or without Palbociclib) is on record as “sensitive”. Besides, the “organoid proliferation (organoid area and AlamarBlue)” value in [16] is on record as “robust suppression of proliferation across all Tnks1 genotypes”. In addition, the “organoid growth over 20 days” value in experiment [13] (ApcQ1405X organoids) is given as “robust suppression of organoid growth”.
